# The list is not random: actives were taken first. Their share in the collection is about 1.5%.
# NR2E3 ag-1: activates human NR2E3 receptor | inhibition of corepressor binding, % at 3.98 µM | Q9Y5X4 | CHO-S Gal4-NCOR/VP16-NR2E3 two-hybrid, luciferase | 360,000 compounds, 0.35% hits | AID 602229;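 active means inhibition above the mean of all tested compounds plus 3 SD, cut at about 70% in these data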;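 further: 0% = DMSO with NR2E3 transfected cells and 100% = cells lacking NR2E3 construct; higher means lower luciferase signal from less NR2E3 corepressor binding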
# PG9 binder: PG9 antibody binding by small molecule; TR-FRET gp120-PG9 antibody binding; inhibition, % at 6.7 µM; 360,000 compounds, 0.43% hits; AID 624416; in the data active means inhibition above about 8.5%
# NR2E3 ag-2: NR2E3 (human) agonism | Q9Y5X4 | GST-NR2E3/biotin-RetCOR TR-FRET, 1536-well | inhibition of corepressor binding, % at 4.78 µM | 320,000 compounds, 0.12% hits | AID 2300;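 active means percent inhibition above the cutoff of mean plus 3 SD of all tested compounds, set per screening campaign, cut at about 20% in these data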;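 further: 0% = DMSO wells and 100% = biotin wells as full block of FRET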
#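 system = GST-tagged NR2E3 plus biotinylated RetCOR corepressor | input = 1.35 nM GST-NR2E3 | also added = 7 nM biotin-RetCOR | schedule = 5 h incubation at 4 °C | measured by = TR-FRET with europium anti-GST and streptavidin-D2, 340 nm excitation | read-out = percent loss of FRET ratio relative to control wells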
# Rev-erbA mod: modulators of human Rev-erb alpha DNA binding. P20393. activity, % at 10 µM. 370,000 compounds, 0.79% hits. Rev-erbα–FITC-DNA binding, fluorescence polarization, 90 min;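 active means activity above about 14%, limit read from the data; passing the limit was not always enough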;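 further: 0% = DMSO wells with 35 nM protein and 100% = DMSO wells with 750 nM protein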
# Target sequence (P20393 whole entry, looked up): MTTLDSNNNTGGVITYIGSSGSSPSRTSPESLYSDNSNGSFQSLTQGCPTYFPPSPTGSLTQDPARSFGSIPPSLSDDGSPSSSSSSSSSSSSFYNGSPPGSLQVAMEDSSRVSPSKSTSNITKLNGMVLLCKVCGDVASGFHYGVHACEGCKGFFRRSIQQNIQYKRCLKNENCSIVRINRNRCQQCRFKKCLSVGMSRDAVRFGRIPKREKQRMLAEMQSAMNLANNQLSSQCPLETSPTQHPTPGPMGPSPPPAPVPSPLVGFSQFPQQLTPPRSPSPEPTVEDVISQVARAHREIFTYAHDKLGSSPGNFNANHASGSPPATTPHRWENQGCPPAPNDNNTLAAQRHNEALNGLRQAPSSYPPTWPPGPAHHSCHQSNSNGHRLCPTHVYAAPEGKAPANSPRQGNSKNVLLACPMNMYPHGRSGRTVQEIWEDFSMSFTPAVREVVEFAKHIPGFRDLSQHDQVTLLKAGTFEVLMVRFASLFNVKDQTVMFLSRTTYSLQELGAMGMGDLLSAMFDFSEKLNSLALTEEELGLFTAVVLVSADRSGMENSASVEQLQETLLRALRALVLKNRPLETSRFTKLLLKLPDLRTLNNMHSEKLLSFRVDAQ
# Rev-erbA confirm: confirmation of modulators of human Rev-erb alpha DNA binding. shares compounds with Rev-erbA mod. Rev-erb alpha FITC-DNA binding, fluorescence polarization, 90 min. activation, % at 25 µM. 3,000 compounds, 61% hits. AID 1259319;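 active means activation at or above a set limit, or at least 3 SD above the negative control mean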;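 further: 0% = 35 nM protein with DMSO and 100% = 750 nM protein high control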
# RORg counter: RORgamma DNA-binding activity, dose-response counter-screen. shares compounds with Rev-erbA mod. purified RORgamma protein-FITC-DNA binding, fluorescence polarization. IC50, µM. 910 compounds, 8% hits. AID 1259320;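 active means Compounds whose fitted half-maximal concentration for disrupting protein-DNA binding is below 10 micromolar; the record names Rev-erb in its text, so the target is in doubt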
# An asterisk follows results filed as active; i = inactive; nt = no result shown; ! = not confirmed by another sample.
SMILES,NR2E3 ag-1,PG9 binder,NR2E3 ag-2,Rev-erbA mod,Rev-erbA confirm,others
COc1ccc(C(=O)Cn2cnc3ccccc3c2=O)cc1OC,-23,1,3,-3,nt,
O=[N+]([O-])O[C@@H]1CO[C@H]2[C@@H]1OC[C@@H]2O,nt,nt,nt,-10,nt,
O=S(=O)(c1ccccc1)c1nnn2c1nc(NC1CCN(Cc3ccccc3)CC1)c1ccccc12,-28,-2,1,47*,16,
CCC(C)Sc1ccc(-c2nc3cc(C)ccn3c2NC2CCCCC2)cc1 (stereo not given),-16,6,nt,20*!,19*,
COc1ccc(N/C(N)=N/c2nc(C)cc(C)n2)cc1,-1,0,nt,0,nt,
Cc1c[nH]c2cccc(-c3cccc4ccccc34)c12,nt,nt,nt,3,nt,
Cc1ccccc1-c1nc2sc(C)c(C)c2c(=O)o1,-5,2,1,18*,0,
COc1ccc2cc(C(=O)Nc3ccc(S(N)(=O)=O)cc3)sc(=O)c2c1OC,7,1,-31,26*,37*,RORg counter=>40
Cc1ccc(CNC(=O)c2nnn(CC(=O)Nc3cccc(C)c3C)c2N)cc1,18,-1,-2,27*,22*,
Nc1ccn(C2O[C@H](CO)[C@@H](O)[C@@H]2O)c(=O)n1 (stereo not given in full),nt,nt,nt,-6,nt,
CCCCCCCCN1C(=O)[C@@H](CC(=O)N2CCC(c3ccccc3)CC2)C[C@@]2(C(=O)OC)C1=C[C@H](C(C)C)O[C@@H]2C1CC1,nt,nt,nt,0,nt,
Cn1c2ccccc2c(=O)c2c(=O)n(Cc3cccc4ccccc34)cnc21,nt,nt,nt,18*,20*,
O=C(/C=C\Nc1ccc(Cl)cn1)c1ccc(Br)cc1,-52,-1,-3,67*,10,
COc1cc2c(c(OC)c1OC)[C@@]1(c3ccccc3)CCCCC[C@H]1[C@@H]2NC(=O)C(F)(F)F,nt,-2,nt,13*,6,
C[N+](C)(C)CCOP(=O)([O-])OP(=O)(O)OC[C@H]1OC(n2ccc(N)nc2=O)[C@H](O)[C@@H]1O (stereo not given in full),nt,nt,nt,2,nt,
COc1cc2ccccc2cc1C(=O)Nc1ccc(Br)cn1,-26,0,nt,36*,28*,
COc1ccc(CC(=O)Nc2ccc(-c3cn4ccc(C)cc4n3)cc2)cc1,-118,3,2,16*,11,
COC(=O)Cn1c(=NC(=O)c2nc3ccccc3s2)sc2cc(S(N)(=O)=O)ccc21,-14,-2,2,39*,23*,
CC(C)NC(=O)/C(C#N)=C/c1ccc(N(C)C)o1,-22,-30,-17,25*,7,
COC(=O)[C@H](C(C)C)N1CCc2nnn(Cc3ccccc3)c2-c2cc(F)ccc2S1(=O)=O,nt,nt,nt,0,nt,
COc1ccc2cc(C(=O)COC(=O)COc3ccc4c(C)cc(=O)oc4c3)ccc2c1,3,1,3,85*,52*,RORg counter=>40
Cc1ccc(S(=O)(=O)N(C)[C@H]2C[C@H]3c4cc(-c5ccccc5C)ccc4CCN3C[C@H]2[C@H](C)O)cc1,nt,nt,nt,-5,nt,
CCCCN(CCCC)c1nc2ccccc2nc1C(C#N)C(=O)NCCCOC (stereo not given),-9,1,3,69*,11,
COc1ccccc1-c1ccc2c(c1)C(C)(Cc1ccccc1C#N)C(=O)N2 (stereo not given),33,0,nt,48*,42*,RORg counter=>40
CCCCCCNC(=O)C(C#N)c1nc2ccccc2nc1N1CCOCC1 (stereo not given),20,-2,-1,40*,34*,RORg counter=>40
SMILES,NR2E3 ag-1,PG9 binder,NR2E3 ag-2,Rev-erbA mod,Rev-erbA confirm,others
COc1ccccc1NC(=O)c1sc2ncn(Cc3ccc(C)cc3)c(=O)c2c1C,-14,1,5,46*,14,
Cc1cc2cc3c(=O)[nH]c(=O)[nH]c3nc2cc1C,nt,0,2,33*,41*,RORg counter=>40
Nc1nc(F)nc2c1ncn2[C@@H]1O[C@H](CO)[C@@H](O)[C@@H]1O,9,-1,3,2,nt,
O=C(O)c1ccc(-c2ccc(/C=N/Nc3ccc([N+](=O)[O-])cc3)o2)cc1,-67,-1,0,21*,18*,
Cc1ccc(-c2cc(C(F)F)nc3sc4c(=O)[nH]cnc4c23)cc1,-11,3,2,107*,113*,RORg counter=>40
CCn1c2ccccc2c2cc(NC(=O)c3cc(OC)c(OC)c(OC)c3)ccc21,22,2,0,-4,nt,
COC(=O)c1ccc2nc(Nc3nc4ccc(F)cc4s3)sc2c1,27,2,-1,48*,54*,
C=CC[C@@H]1NN2C(=O)[C@@H](CCc3ccccc3)[C@@H]3c4ccccc4C=NN3[C@@H]2c2ccccc21,nt,nt,nt,6,nt,
CCOC(=O)N1CCC(n2c(SCC(=O)c3ccccc3)nc3ccsc3c2=O)CC1,5,-2,-1,37*,55*,RORg counter=i
CS(=O)(=O)Nc1ccc(-c2ccc(/C=C3\SC(N)=NC3=O)o2)cc1,-9,-12,-5,44*,33*,RORg counter=>40
CC1(C)S[C@@H]2[C@H](NC(=O)[C@H](NC(=O)N3CCNC3=O)c3ccccc3)C(=O)N2C1C(=O)O (stereo not given in full),nt,nt,nt,-8,nt,
Cc1ccccc1CN1CCCCC(NC(=O)c2cc(-c3ccccc3)no2)C1=O (stereo not given),nt,nt,nt,1,nt,
Cc1cc(-c2ccccc2)n2ncc(-c3ccccc3)c2n1,-43,-3,0,1,nt,
COc1ccc(CN(C2CCCCC2C)S(=O)(=O)c2ccc(S(=O)(=O)N(C)C)cc2)cc1OC (stereo not given),37,-2,1,-6,nt,
NC[C@H]1O[C@H](O[C@@H]2[C@H](O)[C@@H](O[C@H]3O[C@H](CO)[C@@H](O)[C@H](N)[C@H]3O)[C@H](N)C[C@@H]2N)[C@H](O)[C@@H](O)[C@@H]1O,nt,nt,nt,0,nt,
CCCCCCSc1ccc(-c2nc3cc(C)ccn3c2NC2CCCCC2)cc1,-26,2,nt,20*!,-2,
CNC(=O)COc1ccccc1C(=O)Nc1ccc2c(c1)oc1ccccc12,2,1,-1,58*,79*,RORg counter=i
O=C1/C(=C/c2ccccc2[N+](=O)[O-])COc2ccccc21,-16,0,2,-3,nt,
Cc1oc2c(cc(NS(=O)(=O)c3ccc(C(C)C)cc3)c3ccccc32)c1C(=O)O,-2,-3,2,-4,nt,
O=C(CSc1nnc2ccccn12)Nc1ccc2c(c1)OCO2,-12,-1,-2,5,nt,
CO/N=C(\C(=O)N[C@@H]1C(=O)N2C(C(=O)OCOC(=O)C(C)(C)C)=C(C)CS[C@H]12)c1csc(N)n1,nt,nt,nt,5,nt,
COC(=O)N=Nc1c(O)[nH]c2ccc(Br)cc12,-31,-3,-5,-6,nt,
CCOc1ccc(CCNC(=O)COC(=O)Cc2c[nH]c3ccccc23)cc1OCC,-5,0,3,-4,nt,
O=C(Nc1ccc(Cl)cn1)c1cc2c(s1)-c1ccccc1OC2,-26,0,-1,30*,7,
COc1ccc(N2C(=O)CC(Cc3ccccc3)C2=O)cc1 (stereo not given),11,-1,-2,-1,nt,
O=C(O)CSc1c2ccccc2cc2ccccc12,-18,-1,-4,41*,38*,RORg counter=>40

# Bioassay records deposited in PubChem BioAssay by several laboratories.
